EBV LMP1 NFkB = reduces LMP1-driven NF-kappaB luciferase signal. inhibition, % at 12.5 µM. actives 0.69% (n = 350,000). LMP1-induced NF-kappaB luciferase reporter cells, luminescence. AID 504558; in the data active means inhibition above about 41%; inconclusive means no clear call, values can overlap the other calls
NR2E3 ag-1 = NR2E3 (human) agonism | AID 2300 | inhibition of corepressor binding, % at 4.78 µM | GST-NR2E3/biotin-RetCOR TR-FRET, 1536-well | actives 0.12% (n = 320,000);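 active means percent inhibition above the cutoff of mean plus 3 SD of all tested compounds, set per screening campaign, cut at about 20% in these data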
Target sequence (Q9Y5X4 whole entry, looked up): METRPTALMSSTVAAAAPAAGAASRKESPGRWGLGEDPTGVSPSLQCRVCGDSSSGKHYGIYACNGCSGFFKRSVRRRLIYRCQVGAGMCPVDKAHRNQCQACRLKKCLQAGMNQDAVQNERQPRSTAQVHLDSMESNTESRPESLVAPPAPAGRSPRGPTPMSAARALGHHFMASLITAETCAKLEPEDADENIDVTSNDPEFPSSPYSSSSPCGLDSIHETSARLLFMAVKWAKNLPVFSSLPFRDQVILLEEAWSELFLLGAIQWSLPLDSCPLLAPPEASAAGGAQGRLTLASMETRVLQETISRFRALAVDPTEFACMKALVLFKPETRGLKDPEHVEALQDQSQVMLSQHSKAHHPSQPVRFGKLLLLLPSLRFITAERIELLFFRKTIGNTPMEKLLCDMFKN
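Material: NR2E3–RetCOR corepressor complex / Amount: 1.35 nM GST-NR2E3 / Medium: Tris pH 7.5 / Compound: single nominal compound dose of 4.8 µM / Incubation: 5 h at 4 °C / Technique: TR-FRET, Eu(K)-anti-GST donor, streptavidin-D2 acceptor, ex 340, em 617/671 nm / Read-out basis: percent loss of FRET ratio relative to control wells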
NR2E3 ag-2 = human photoreceptor-specific nuclear receptor agonism; Q9Y5X4; CHO-S Gal4-NCOR/VP16-NR2E3 two-hybrid, luciferase; inhibition of corepressor binding, % at 3.98 µM; actives 0.35% (n = 360,000);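 active means inhibition above the mean of all tested compounds plus 3 SD, cut at about 70% in these data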;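 further: higher means lower luciferase signal from less NR2E3 corepressor binding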
HIF act = HIF pathway transcriptional activation; U2OS HRE-luciferase reporter, luminescence; normalized: DMSO 0%, desferrioxamine 100%; activation, % at 7.5 µM (by protocol); actives 0.32% (n = 300,000);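 active means mean activation of at least 10% of the iron chelator positive control signal, with at least half of replicates also reaching 10%; inconclusive means mean and replicate majority disagree about reaching 10%; inactive means mean and most replicates under 10%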
TROY signal inh = blocks TROY-dependent signaling in reporter cells. Q293 LMP1-TROYcd NF-kB luciferase reporter, 4 h. inhibition, % at 10 µM. actives 0.98% (n = 360,000);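 active means compounds whose plate-normalised and pattern-corrected inhibition of the luciferase reporter signal at the single screening dose is 50% or more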
NR2E3 ag conf = confirmation of human NR2E3 agonists; shares compounds with NR2E3 ag-2; CHO-S mammalian two-hybrid NR2E3-NCOR, luciferase luminescence; inhibition, % at 3.98 µM; actives 51% (n = 2,300);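 active means average inhibition above a cutoff equal to the mean inhibition of all tested compounds plus one SD, cut at about 70% in these data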
VP16 counter = counter-screen for NR2E3 agonists: GAL4-VP16 reporter inhibitors; shares compounds with NR2E3 ag-2; actives 29% (n = 2,300); inhibition, % at 3.98 µM; CHO-S GAL4-VP16 luciferase reporter, luminescence;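 active means mean inhibition above a cutoff equal to the average over all tested compounds plus one standard deviation, cut at about 70% in these data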;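 further: luciferase from a UAS reporter driven by GAL4-VP16 transactivation; higher means less reporter light so more repression of VP16 activity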
Each line names hits and unclear results; the compound was inactive in the other large screens (follow-up assays come after a bar, where shown). A selection: hits, their analogues and other compounds. The true share with any hit is near 2%.

COc1cccc(NC(=O)NNC(=O)CCc2ccc(O)c(O)c2)c1	none (no result: NR2E3 ag-1)
C[C@H]1CN([C@@H](C)CO)C(=O)c2cc(-c3cccc(C(=O)N(C)C)c3)cnc2O[C@H]1CN(C)C(=O)Cc1ccccn1	none (no result: NR2E3 ag-1, HIF act)
Cc1cccc(NC(=S)N=Nc2c(O)[nH]c3ccccc23)c1	none | NR2E3 ag conf inactive | VP16 counter inactive
Cc1sc2ncnc(N3CCC(C)CC3)c2c1C	none
CCN(CC)c1ccc(/C=c2\sc3nc4ccccc4n3c2=O)c(O)c1	TROY signal inh 54 (no result: NR2E3 ag-1) | NR2E3 ag conf 79 | VP16 counter inactive
O=C(NCCCSc1ccccc1)c1cc(Br)ccc1O	NR2E3 ag-2 87 (no result: NR2E3 ag-1) | NR2E3 ag conf 99 | VP16 counter 90
O=C(Oc1ccnc2cc(Cl)ccc12)N1CCCCCC1	none | NR2E3 ag conf inactive | VP16 counter inactive
O=C(NN1C(=O)NC2(CCCCC2)C1=O)c1cc2ccccc2o1	none (no result: HIF act)
COc1ccc(Cl)cc1C(=O)NNC(=O)c1cccs1	none (no result: NR2E3 ag-1, HIF act)
Cc1sc2ncn(CCn3cnc4sc(C)c(C)c4c3=O)c(=O)c2c1C	none | NR2E3 ag conf inactive | VP16 counter inactive
Cc1ccc(OCC(=O)c2cc(C)n(CC(F)(F)F)c2C)c([N+](=O)[O-])n1	none
O=[N+]([O-])c1cc(-c2ccccc2)cc([N+](=O)[O-])c1O	NR2E3 ag-2 79 (no result: NR2E3 ag-1, HIF act) | NR2E3 ag conf 100 | VP16 counter 89
N#C/C(=N\Nc1ccc(Cl)cc1)C(=O)c1ccsc1	NR2E3 ag-2 81 | NR2E3 ag conf 100 | VP16 counter 88
Cc1cn(CC(=O)NCC(c2ccccc2)c2ccccc2)c(=O)[nH]c1=O	none (no result: NR2E3 ag-1, HIF act)
COc1ccc(C)cc1NC(=O)CSc1nc2scc(C)c2c(=O)[nH]1	NR2E3 ag-2 84 | NR2E3 ag conf inactive | VP16 counter inactive
CCn1nc(C)c(NC(=O)/C=C/c2cnn(C)c2C)c1C	none
Cn1cc([N+](=O)[O-])c(C(=O)Nc2nc(-c3ccc(Cl)cc3)cs2)n1	NR2E3 ag-2 71 | NR2E3 ag conf inactive | VP16 counter inactive
Cc1csc2ncnc(N3CCN(S(=O)(=O)c4cccc(C(F)(F)F)c4)CC3)c12	NR2E3 ag-2 94 | NR2E3 ag conf 97 | VP16 counter 90
COc1ccccc1N1CCN(C(=O)C2CCCN(S(=O)(=O)c3ccc4c(c3)oc(=O)n4C)C2)CC1 (stereo not drawn)	NR2E3 ag-2 85 | NR2E3 ag conf inactive | VP16 counter inactive
Cc1cc(C)cc(NC(=O)[C@@H](NC(=O)c2ccco2)C(C)C)c1	none
O=C(O)CCn1nnc(-c2cccs2)n1	none
CCOC(=O)c1c(NC(=O)COC(=O)Cc2n[nH]c(=O)c3ccccc23)sc(C(=O)NC)c1C	none (no result: NR2E3 ag-1, HIF act)
C#CCOCCOCCOCCNc1nc(N2CCN(C(=O)[C@H](CCCCN)n3cc(C(N)CO)nn3)CC2)nc(N2CCN(C(=O)[C@H](CCCCN)n3cc(C(N)COC(=O)C(F)(F)F)nn3)CC2)n1 (stereo partly drawn)	none (no result: EBV LMP1 NFkB, NR2E3 ag-2, TROY signal inh)
COc1ccccc1NC(=O)CC1C(=O)Nc2ccccc2N1C(=O)c1ccccc1 (stereo not drawn)	none
O=C(NCCCO)c1ccc2nc(-c3ccco3)c(-c3ccco3)nc2c1	none (no result: NR2E3 ag-1, HIF act)
CCc1ccc(N=c2c([N+](=O)[O-])nn(-c3ccc4c(c3)OCCO4)n2O)cc1	none
CCC(=O)N(C1=C(NC)C(=O)c2ccccc2C1=O)C(C)C	none
Cn1c(Sc2nc3ccccc3n2C)nc2ccccc21	NR2E3 ag-2 76 | NR2E3 ag conf inactive | VP16 counter inactive
Cc1c(Cl)ccc2sc(NC(=O)c3ccco3)nc12	none
Cc1ccc([C@H]2C[C@@H](n3cc(C4CC4)nn3)[C@H](O)CN2C(=O)C2CCCCC2)cc1	none (no result: NR2E3 ag-1, HIF act)
O=C(CCCCN1CCCCC1)c1ccccc1	none
O=C(NNc1ccnc2cc(Cl)ccc12)C1CCCCC1	none | NR2E3 ag conf 97 | VP16 counter 87
Cc1ccc(S(=O)(=O)Nc2cccc3cccnc23)c([N+](=O)[O-])c1	NR2E3 ag-2 76, TROY signal inh 79 | NR2E3 ag conf inactive | VP16 counter inactive
Cc1cc(Br)ccc1NC(=O)CN(C)C(=O)C1CCN(c2ncnc3sc(C)c(C)c23)CC1	none (no result: NR2E3 ag-1, HIF act) | NR2E3 ag conf inactive | VP16 counter inactive
CC1CN(S(=O)(=O)c2cccc(C(=O)N3CCC(C(N)=O)CC3)c2)CC(C)O1 (stereo not drawn)	none (no result: NR2E3 ag-1, HIF act)
Cc1nc(N/N=C/c2cccc(F)c2)cc(N2CCOCC2)n1	none | NR2E3 ag conf inactive | VP16 counter inactive
COc1ccccc1N(Cc1ccccc1)S(=O)(=O)c1cccc(C(=O)Nc2ccc(C)cn2)c1	none | NR2E3 ag conf inactive | VP16 counter inactive
CCCc1ccc(S(=O)(=O)N2CCN(C(C)C(=O)NCc3ccc(OC)cc3)CC2)cc1 (stereo not drawn)	none (no result: HIF act) | NR2E3 ag conf inactive | VP16 counter inactive
O=C1N[C@H](Cc2ccccc2)COC(=O)[C@H](Cc2ccc(F)cc2)CC/C=C/C[C@H]1CC(=O)N(CCO)Cc1ccccc1	none (no result: NR2E3 ag-1, HIF act) | NR2E3 ag conf inactive | VP16 counter inactive
Nc1nc2ccc(Cl)cc2cc1C(=O)NCc1ccc(Oc2ccccc2)cc1	NR2E3 ag-2 95 (no result: EBV LMP1 NFkB, NR2E3 ag-1, HIF act) | NR2E3 ag conf 94 | VP16 counter 82
Cc1oc(-c2ccc(Cl)cc2)nc1CS(=O)CC(=O)NC1CCCC1 (stereo not drawn)	none
O=c1[nH][nH]c(-c2ccccc2)c1C=Nc1ccc(C(F)(F)F)cc1	none
O=[N+]([O-])c1ccc(S(=O)(=O)N2CCN(c3ccc(N4CCOCC4)nn3)CC2)cc1	none
COc1ccc(Cl)cc1Cn1c(C)c(C(=O)NCc2cccc([N+](=O)[O-])c2)sc1=O	none (no result: EBV LMP1 NFkB, NR2E3 ag-1, HIF act) | NR2E3 ag conf inactive | VP16 counter inactive
Cc1ccc2c(c1)C(=C(C#N)C#N)CCN2	none (no result: NR2E3 ag-1, HIF act)
CCCn1c2ccccc2c2cnn(CC(=O)NC3CCN(Cc4ccccc4)CC3)c(=O)c21	none
COc1ccccc1C(=O)Nc1nc(-c2ccc(S(=O)(=O)N3CCOCC3)cc2)cs1	NR2E3 ag-2 92, TROY signal inh 65 | NR2E3 ag conf 89 | VP16 counter inactive
Cc1ccc(C(=O)NCC(=O)OCCCn2c(=O)[nH]c3ccccc32)cc1C	none (no result: NR2E3 ag-1, HIF act)
CCCn1c(=S)[nH]c2sc3c(c2c1=O)CCCC3	none
Cc1oc(C(C)(C)C)cc1C(=O)NCc1ccc2c(c1)OCO2	none
COc1ccc(C(=O)C2CCCN(S(=O)(=O)c3ccc(C(C)=O)cc3)C2)c(C)c1 (stereo not drawn)	NR2E3 ag-2 83 | NR2E3 ag conf inactive | VP16 counter inactive
CNc1snc(C)c1C(=O)OCC(=O)c1cc(F)ccc1OC	none (no result: HIF act)
CCCCC(=O)N1CCN(c2nc3ccc(Cl)cc3s2)CC1	none | NR2E3 ag conf inactive | VP16 counter inactive
COc1ccc(C(=O)N2CCC2(C)C(=O)O)cc1F (stereo not drawn)	none (no result: EBV LMP1 NFkB, NR2E3 ag-1, HIF act)
O=C(COC(=O)c1ccc(S(=O)(=O)N2CCCC2)cc1)Nc1ccccc1	none (no result: HIF act)

Screens (PubChem BioAssay)
